Tests used:
[1] = Tmax in Beagle dog at 3 or 5 mg/kg, po; assay type: ADME, organism-based, Canis lupus familiaris; details: in vivo
Procedure, shortened: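 Male animals (CD-1 mice 25−35 g, cannulated Wistar-Han rats 250 g, beagle dogs 12 kg, cynomolgus monkeys 7 kg), fasted overnight and fed 1.0 or 2.0 h after dosing, water ad libitum. Oral dose 3 or 5 mg/kg in 0.5% methylcellulose. Parameters calculated from plasma concentration−time data; mean ± SD for n = 3, individual values for n = 2.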

[2] = Plasma clearance in Beagle dog at 1 mg/kg, iv and 3 or 5 mg/kg, po; assay type: ADME, organism-based, Canis lupus familiaris
Procedure, shortened: (§1)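 Male CD-1 mice (25−35 g), cannulated Wistar-Han rats (250 g), beagle dogs (12 kg) and cynomolgus monkeys (7 kg), fasted overnight and fed 1.0 or 2.0 h after dosing. iv 1 mg/kg in saline or 12% sulfobutyl ether β-cyclodextrin; po 3 or 5 mg/kg in 0.5% methylcellulose. Parameters calculated from plasma concentration−time data; mean ± SD for n = 3, individual values for n = 2.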

[3] = biological target: T1, Myeloperoxidase (Homo sapiens) (UniProt P05164); test: Inhibition of peroxidase activity of MPO isolated from human polynuclear leukocytes using Amplex Red as substrate assessed as formation of resorufin by measuring ratio of Kinact to Ki measured every 20 secs by spectrophotometric analysis
T1 sequence (whole entry): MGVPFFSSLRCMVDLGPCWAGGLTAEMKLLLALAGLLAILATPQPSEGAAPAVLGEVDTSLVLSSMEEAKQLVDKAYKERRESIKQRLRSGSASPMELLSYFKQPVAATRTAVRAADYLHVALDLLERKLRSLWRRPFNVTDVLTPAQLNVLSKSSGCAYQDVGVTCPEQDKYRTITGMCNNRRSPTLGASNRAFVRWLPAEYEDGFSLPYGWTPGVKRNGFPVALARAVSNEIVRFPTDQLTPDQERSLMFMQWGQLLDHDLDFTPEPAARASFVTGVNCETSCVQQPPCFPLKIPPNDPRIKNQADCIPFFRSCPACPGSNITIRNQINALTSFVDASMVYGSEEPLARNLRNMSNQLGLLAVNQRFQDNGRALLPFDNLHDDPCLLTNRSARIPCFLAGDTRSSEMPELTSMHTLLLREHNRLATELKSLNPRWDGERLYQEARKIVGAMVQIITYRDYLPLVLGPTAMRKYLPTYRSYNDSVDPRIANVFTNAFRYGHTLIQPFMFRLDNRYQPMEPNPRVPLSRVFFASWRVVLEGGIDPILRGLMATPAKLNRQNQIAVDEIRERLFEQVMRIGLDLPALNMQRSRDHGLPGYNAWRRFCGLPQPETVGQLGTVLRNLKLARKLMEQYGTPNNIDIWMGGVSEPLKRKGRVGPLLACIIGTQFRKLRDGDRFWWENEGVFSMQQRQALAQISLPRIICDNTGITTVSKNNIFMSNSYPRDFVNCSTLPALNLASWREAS
Procedure, shortened: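 Enzyme purified from human polynuclear leukocytes. Buffer: 50 mM sodium phosphate pH 7.4, 150 mM NaCl, 1 mM DTPA, 2 μM H2O2, 30 μM Amplex Red, inhibitor or DMSO. Resorufin fluorescence (ex 530/em 580) read every 20 s at room temperature. Progress curves fitted for kobs at each concentration. kinact/KI derived from the kobs versus [I] fit or slope. Geometric mean of at least two experiments.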

[4] = test system: Liver microsome; test: Intrinsic apparent clearance in human liver microsomes; assay type: ADME
Procedure, shortened: (§2)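 Stability incubations in NADPH-supplemented human liver microsomes or cryopreserved human hepatocytes. Total apparent intrinsic clearance scaled from the in vitro half-life; microsomes reported per mg protein, hepatocytes per 10⁶ cells.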

[5] = test system: Hepatocyte; test: Intrinsic apparent clearance in human hepatocytes assessed per 10^6 cells; assay type: ADME, cell-based; procedure, shortened: as §2
[6] = Volume of distribution at steady state in Beagle dog at 1 mg/kg, iv and 3 or 5 mg/kg, po; assay type: ADME, organism-based, Canis lupus familiaris; details: in vivo, read-out: Vdss
Procedure, shortened: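 Male mice, rats, dogs and cynomolgus monkeys, fasted overnight, fed after dosing. Intravenous dose 1 mg/kg in saline or 12% sulfobutyl ether β-cyclodextrin; oral arm 3 or 5 mg/kg in 0.5% methylcellulose. Steady-state volume derived from plasma concentration−time data; mean ± SD for n = 3, individual values for n = 2.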

[7] = biological target: T2, Myeloperoxidase (Homo sapiens, UniProt P05164); test: Irreversible inhibition of MPO in LPS-stimulated human whole blood after 4 hrs by Amplex Red/H2O2-based fluorescence plate reader analysis
T2 sequence (P05164 whole entry): T1 sequence (whole entry)
Procedure, shortened: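 Heparinized whole blood from healthy human volunteers, stimulated with bacterial LPS and incubated with compound for 4 h. MPO captured on anti-MPO antibody plates and washed; residual activity measured with Amplex Red and H₂O₂. IC₅₀ reported as geometric mean [90% CI].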

[8] = Fraction unbound in human plasma by equilibrium dialysis method; assay type: ADME, cell-free
Procedure, shortened: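 Fraction unbound in human plasma measured by equilibrium dialysis; mean of three individual determinations.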

[9] = Elimination half life in Wistar rat at 1 mg/kg, iv and 3 or 5 mg/kg, po; assay type: ADME, organism-based; details: in vivo, read-out: beta t1/2 (converted); procedure, shortened: as §1

| SMILES | Tmax [1] [min] | clearance [2] [mL/min/kg] | log(ratio) [3] | CLH(app) [4] [µL/min/mg] | CLH(app) [5] [µL/min] | Vd [6] [L/kg] | IC50 [7] [nM] | fraction unbound [8] | half-life [9] [min] |
| --- | --- | --- | --- | --- | --- | --- | --- | --- | --- |
| COc1ccc(-c2cc(=O)[nH]c(=S)n2CC(N)=O)c(OC)c1 | 90 | 1.31 | 4.03 | < 8 | < 6 | 0.3 | 2600 | 0.5 | 45.6 |
| COc1ccc(-c2cc(=O)[nH]c(=S)n2CCO)c(OC)c1 | 70.2 | 11.9 | 4.47 | < 8 | < 6 | 1.33 | 2000 | 0.5 | 15 |
| COc1ccc(Cl)cc1-c1cc(=O)[nH]c(=S)n1CC(N)=O [PF-06282999] | 42 | 3.39 | – | < 8 | < 6 | 0.54 | – | – | 45 |
| COc1ccc(-c2cc(=O)[nH]c(=S)n2CCN)c(OC)c1 | 78 | 13.4 | 4.13 | 8.8 | 2.9 | 3.66 | 500 | 0.7 | 66 |
| COc1ccc(OC)c(-c2cc(=O)[nH]c(=S)n2CC(N)=O)c1 | 37.8 | 7.07 | 4.09 | < 8 | < 6 | 1.03 | 1500 | 0.6 | 22.8 |

From ChEMBL document CHEMBL3632461 (J Med Chem, 2015)
